Activity calls are given as the source filed them. The calls are words filed in the database; no cut-off is given here.
Tests used:
[1] = Antiproliferative activity against human L-82 cells assessed as reduction in cell viability after 72 hrs by CellTiter-Glo assay; type: functional, cell-based; details: L-82, 72 h
How it was run: (§1)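 Cells seeded in 96-well plates, left overnight at 37°C, then exposed to a range of test concentrations for 72 h. Viability read by CellTiter-Glo luminescence; IC50 from four-parameter curve fit. Lines kept at 37°C, 5% CO2, in recommended growth medium.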

SU-DHL-1 = assay: Antiproliferative activity against human SU-DHL-1 cells assessed as reduction in cell viability after 72 hrs by CellTiter-Glo assay; type: functional, cell-based; details: SU-DHL-1, 72 h; how it was run: as §1
NCI-H1299 = assay: Antiproliferative activity against human NCI-H1299 cells assessed as reduction in cell viability after 72 hrs by CellTiter-Glo assay; type: functional, cell-based; details: NCI-H1299, 72 h; how it was run: as §1
[2] = Cytotoxicity against HFF cells assessed as reduction in cell viability after 72 hrs by CellTiter-Glo assay; type: toxicity, cell-based; details: human; how it was run: as §1
COLO 205 = assay: Induction of cell cycle arrest in human COLO 205 cells assessed as cells accumulation at G1 phase at 1 umol/L incubated for 48 hrs by propidium iodide staining based flow cytometric analysis (reference value: 65%); type: functional; details: dose 1 µmol/L, at 1 µM
How it was run: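 COLO 205, MCF-7 or NCI-H929 cells seeded in 96-well plates overnight at 37°C, then exposed to DMSO or increasing compound concentrations for 24 or 48 h. Fixed and stained with propidium iodide (Vindelov method), then analysed by flow cytometry for sub-G1, G1, S and G2-M fractions. Experiment repeated twice.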

[3] = Toxicity in nu/nu CD-1 mouse implanted with mouse NIH-3T3/LISN cells assessed as reduction in body weight at 30 mg/kg, po for 21 days; type: organism-based; details: in vivo, 504 h, time 21 day
[4] = (§2) In vivo inhibition of IGF1R in mouse NIH-3T3/LISN cells implanted in IGF1-stimulated nu/nu CD-1 mouse assessed as reduction in IGF1R phosphorylation at 30 mg/kg, po pretreated for 4 hrs followed by IGF1 stimulation and measured after 10 min by […] relative to control; type: functional; details: 4.167 h, time 250 min
How it was run: (§3)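 Female nu/nu CD-1 mice, three per group, bearing ~500 mm3 tumors, given one oral dose of compound or vehicle. At 4 h, 10 µg hIGF-I i.v. via tail vein; saline controls. Tumor and blood taken 10 min later. Tumor lysates in RIPA captured on anti-IGF-IR plates and probed with europium anti-phosphotyrosine. Phospho/total IGF-IR expressed as % of ligand-stimulated control. Blood levels by LC-MS/MS.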

[5] = as §2, with “xenografted” for “implanted”, “3.5 umol/L blood compound concentration” for “30 mg/kg, po”; type: functional; details: dose 3.5 µmol/L; time 250 min; 4.167 h; at 3.5 µM; how it was run: as §3
[6] = as §2, with “xenografted” for “implanted”, “3 umol/L blood compound concentration” for “30 mg/kg, po”, “1 to 72” for “4”; type: functional; details: dose 3 µmol/L; time 60-4330 min; at 3 µM
[7] = target: Receptor tyrosine-protein kinase erbB-2 (Homo sapiens, UniProt P04626); assay: Inhibition of ErbB2 (unknown origin)
[8] = target: Inhibitor of nuclear factor kappa-B kinase subunit beta (Homo sapiens, UniProt O14920); assay: Inhibition of IKK2 (unknown origin)
[9] = target: Mitogen-activated protein kinase 8 (Homo sapiens, UniProt P45983); assay: Inhibition of JNK1 (unknown origin)
[10] = target: MAP kinase-activated protein kinase 2 (Homo sapiens, UniProt P49137); assay: Inhibition of MAPKAPK2 (unknown origin)
[11] = target: Cyclin-dependent kinase 16 (Homo sapiens, UniProt Q00536); assay: Inhibition of PCTAIRE1 (unknown origin)
[12] = target: Phosphatidylinositol 4,5-bisphosphate 3-kinase catalytic subunit delta isoform (Homo sapiens, UniProt O00329); assay: Inhibition of PI3Kdelta (unknown origin)
[13] = target: Vascular endothelial growth factor receptor 2 (Homo sapiens, UniProt P35968); assay: Inhibition of VEGFR2 (unknown origin)
[14] = target: Tyrosine-protein kinase BTK (Homo sapiens, UniProt Q06187); assay: Inhibition of N-terminal His6-tagged recombinant full-length human BTK expressed in baculovirus infected Sf21 cells at 0.3 uM by filter binding assay relative to control
How it was run: (§4)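 Outsourced single-concentration screen in a commercial panel of 233 protein kinases, run as radiometric filter-binding activity assays. Test agent was tested at 0.3 or 3 µmol/L, as given in each line, from a 10 mmol/L DMSO stock. Activity is expressed as percent inhibition relative to control.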

[15] = target: Vascular endothelial growth factor receptor 1 (Homo sapiens) (UniProt P17948); assay: Inhibition of N-terminal GST-tagged recombinant human Flt1 (783 to end residues) expressed in baculovirus infected Sf21 cells at 0.3 uM by filter binding assay relative to control; how it was run: as §4
[16] = target: SRSF protein kinase 1 (Homo sapiens) (UniProt Q96SB4); assay: Inhibition of N-terminal GST-tagged recombinant human SRPK1 expressed in Escherichia coli at 0.3 uM by filter binding assay relative to control; how it was run: as §4
[17] = target: Serine/threonine-protein kinase TBK1 (Homo sapiens) (UniProt Q9UHD2); assay: Inhibition of N-terminal His6-tagged recombinant full-length human TBK1 expressed in baculovirus infected Sf21 cells at 0.3 uM by filter binding assay relative to control; how it was run: as §4
[18] = target: Dual specificity mitogen-activated protein kinase kinase 6 (Homo sapiens) (UniProt P52564); assay: Inhibition of N-terminal maltose binding protein-tagged human MKK6 (4 to end residues) expressed in Escherichia coli at 3 uM by filter binding assay relative to control
[19] = target: Serine/threonine-protein kinase Sgk2 (Homo sapiens) (UniProt Q9HBY8); assay: Inhibition of human SGK2 at 3 uM by filter binding assay relative to control
[20] = target: Serine/threonine-protein kinase PLK2 (Homo sapiens) (UniProt Q9NYY3); assay: Inhibition of human Snk at 3 uM by filter binding assay relative to control
[21] = target: Serine/threonine-protein kinase TAO2 (Homo sapiens) (UniProt Q9UL54); assay: Inhibition of N-terminal 6His-tagged recombinant human TAO2 expressed in Sf21 cells at 3 uM by filter binding assay relative to control; how it was run: as §4
[22] = target: Serine/threonine-protein kinase TBK1 (Homo sapiens) (UniProt Q9UHD2); assay: Inhibition of N-terminal His6-tagged recombinant full-length human TBK1 expressed in baculovirus infected Sf21 cells at 3 uM by filter binding assay relative to control; how it was run: as §4
Aurora kinase A = Aurora kinase A (Homo sapiens, UniProt O14965); assay: Inhibition of N-terminal 6His-tagged recombinant full-length human Aurora-A expressed in Sf21 cells by filter binding assay
[23] = target: Receptor-type tyrosine-protein kinase FLT3 (Homo sapiens, UniProt P36888); assay: Inhibition of N-terminal GST tagged recombinant human Flt3 (564 to end residues) expressed in Sf21 cells by filter binding assay
[24] = target: Insulin receptor (Mus musculus) (UniProt P15208); details: CD-1, dose >= 30.0 mg/kg, route po, time 242.0 min

Sequence of Serine/threonine-protein kinase TBK1 (Homo sapiens) (Q9UHD2 whole entry): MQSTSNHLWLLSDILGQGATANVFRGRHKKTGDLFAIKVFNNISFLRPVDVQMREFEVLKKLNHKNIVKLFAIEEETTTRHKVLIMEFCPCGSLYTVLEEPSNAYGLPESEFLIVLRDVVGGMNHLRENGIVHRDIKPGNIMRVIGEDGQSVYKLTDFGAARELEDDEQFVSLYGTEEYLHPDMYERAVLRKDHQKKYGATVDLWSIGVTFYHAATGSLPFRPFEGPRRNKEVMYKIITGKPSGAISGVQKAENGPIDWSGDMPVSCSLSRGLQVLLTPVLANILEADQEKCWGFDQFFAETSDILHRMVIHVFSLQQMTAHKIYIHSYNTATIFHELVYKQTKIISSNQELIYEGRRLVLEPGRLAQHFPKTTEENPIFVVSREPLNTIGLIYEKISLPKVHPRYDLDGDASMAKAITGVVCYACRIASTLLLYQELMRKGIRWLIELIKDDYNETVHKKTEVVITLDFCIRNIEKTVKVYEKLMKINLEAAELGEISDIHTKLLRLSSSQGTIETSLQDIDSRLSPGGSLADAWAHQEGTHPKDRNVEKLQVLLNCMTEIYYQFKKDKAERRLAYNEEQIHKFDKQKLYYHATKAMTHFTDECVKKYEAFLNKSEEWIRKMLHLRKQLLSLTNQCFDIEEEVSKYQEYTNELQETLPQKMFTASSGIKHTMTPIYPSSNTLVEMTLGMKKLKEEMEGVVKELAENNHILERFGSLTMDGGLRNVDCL
Sequence of MAP kinase-activated protein kinase 2 (P49137 whole entry): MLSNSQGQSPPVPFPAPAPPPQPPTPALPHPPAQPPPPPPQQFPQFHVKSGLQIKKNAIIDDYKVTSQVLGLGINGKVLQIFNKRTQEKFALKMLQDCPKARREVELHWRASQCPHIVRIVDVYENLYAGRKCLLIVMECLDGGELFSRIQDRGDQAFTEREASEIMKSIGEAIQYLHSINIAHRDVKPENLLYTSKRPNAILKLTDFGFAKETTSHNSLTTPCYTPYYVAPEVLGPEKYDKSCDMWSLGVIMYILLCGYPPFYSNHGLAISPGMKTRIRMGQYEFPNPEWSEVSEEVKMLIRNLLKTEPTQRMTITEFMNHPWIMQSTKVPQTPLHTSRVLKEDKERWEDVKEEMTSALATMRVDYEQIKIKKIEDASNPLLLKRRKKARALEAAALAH
Sequence of Inhibitor of nuclear factor kappa-B kinase subunit beta (O14920 whole entry): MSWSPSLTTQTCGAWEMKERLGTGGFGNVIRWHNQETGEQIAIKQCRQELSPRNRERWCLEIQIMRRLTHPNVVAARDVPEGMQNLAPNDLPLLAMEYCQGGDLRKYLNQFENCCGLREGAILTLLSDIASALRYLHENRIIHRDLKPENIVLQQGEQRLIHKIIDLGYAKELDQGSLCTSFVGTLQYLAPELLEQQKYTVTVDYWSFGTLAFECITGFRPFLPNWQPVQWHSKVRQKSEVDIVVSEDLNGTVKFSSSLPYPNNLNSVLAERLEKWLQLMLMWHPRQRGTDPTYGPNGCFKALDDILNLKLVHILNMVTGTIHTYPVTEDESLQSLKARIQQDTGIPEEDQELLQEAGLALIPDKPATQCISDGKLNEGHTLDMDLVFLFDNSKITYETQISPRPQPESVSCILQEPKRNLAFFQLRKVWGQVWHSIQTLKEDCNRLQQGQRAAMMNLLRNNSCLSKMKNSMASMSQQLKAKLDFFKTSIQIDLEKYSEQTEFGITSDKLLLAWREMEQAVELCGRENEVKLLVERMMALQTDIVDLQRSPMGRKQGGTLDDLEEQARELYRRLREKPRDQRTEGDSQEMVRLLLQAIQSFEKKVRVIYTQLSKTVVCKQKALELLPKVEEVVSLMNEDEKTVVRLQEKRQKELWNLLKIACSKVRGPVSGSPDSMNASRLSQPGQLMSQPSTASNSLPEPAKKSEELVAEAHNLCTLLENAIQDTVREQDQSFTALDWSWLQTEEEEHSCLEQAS
Sequence of Serine/threonine-protein kinase TAO2 (Homo sapiens) (Q9UL54 whole entry): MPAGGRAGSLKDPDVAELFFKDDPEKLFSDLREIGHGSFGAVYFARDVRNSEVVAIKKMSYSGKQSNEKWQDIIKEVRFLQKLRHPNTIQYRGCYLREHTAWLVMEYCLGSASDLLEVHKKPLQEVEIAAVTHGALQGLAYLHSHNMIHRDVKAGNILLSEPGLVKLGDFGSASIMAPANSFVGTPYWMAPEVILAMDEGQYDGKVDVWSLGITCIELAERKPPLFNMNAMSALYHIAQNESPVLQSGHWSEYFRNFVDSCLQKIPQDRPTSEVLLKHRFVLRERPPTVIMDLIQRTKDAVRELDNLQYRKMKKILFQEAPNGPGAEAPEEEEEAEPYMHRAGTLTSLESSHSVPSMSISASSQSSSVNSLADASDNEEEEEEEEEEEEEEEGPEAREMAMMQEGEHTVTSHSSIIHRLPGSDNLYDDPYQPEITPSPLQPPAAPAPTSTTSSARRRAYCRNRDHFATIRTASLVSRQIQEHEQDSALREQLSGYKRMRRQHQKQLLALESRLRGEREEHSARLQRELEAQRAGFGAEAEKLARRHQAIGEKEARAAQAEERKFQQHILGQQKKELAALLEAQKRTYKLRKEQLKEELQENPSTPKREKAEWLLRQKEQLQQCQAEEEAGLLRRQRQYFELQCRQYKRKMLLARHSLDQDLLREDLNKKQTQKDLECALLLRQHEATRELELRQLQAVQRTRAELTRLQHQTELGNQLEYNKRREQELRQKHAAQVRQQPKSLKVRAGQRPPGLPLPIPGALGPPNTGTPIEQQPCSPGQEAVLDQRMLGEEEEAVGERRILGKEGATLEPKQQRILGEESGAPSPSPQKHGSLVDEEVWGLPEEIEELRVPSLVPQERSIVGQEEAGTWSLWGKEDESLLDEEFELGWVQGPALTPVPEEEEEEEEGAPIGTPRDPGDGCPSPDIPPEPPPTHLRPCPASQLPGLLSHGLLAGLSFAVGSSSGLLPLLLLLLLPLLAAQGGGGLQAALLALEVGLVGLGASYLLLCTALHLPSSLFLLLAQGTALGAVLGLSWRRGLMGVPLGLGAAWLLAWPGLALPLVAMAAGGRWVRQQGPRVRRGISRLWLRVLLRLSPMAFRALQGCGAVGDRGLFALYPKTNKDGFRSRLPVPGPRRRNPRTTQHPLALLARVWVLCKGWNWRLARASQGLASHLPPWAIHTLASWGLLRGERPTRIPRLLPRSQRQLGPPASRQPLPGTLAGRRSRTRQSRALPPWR
Sequence of Aurora kinase A (O14965 whole entry): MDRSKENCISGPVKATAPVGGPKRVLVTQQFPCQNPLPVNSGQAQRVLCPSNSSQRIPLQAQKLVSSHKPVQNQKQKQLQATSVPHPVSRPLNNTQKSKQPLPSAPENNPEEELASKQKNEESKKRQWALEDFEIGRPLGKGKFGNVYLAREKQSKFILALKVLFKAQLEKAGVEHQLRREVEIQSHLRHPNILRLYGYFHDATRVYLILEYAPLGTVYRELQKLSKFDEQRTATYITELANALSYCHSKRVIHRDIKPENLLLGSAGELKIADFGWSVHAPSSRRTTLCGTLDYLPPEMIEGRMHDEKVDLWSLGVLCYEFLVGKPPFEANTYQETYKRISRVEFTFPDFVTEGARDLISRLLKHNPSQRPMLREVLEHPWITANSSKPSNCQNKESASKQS
Sequence of Cyclin-dependent kinase 16 (Q00536 whole entry, canonical isoform): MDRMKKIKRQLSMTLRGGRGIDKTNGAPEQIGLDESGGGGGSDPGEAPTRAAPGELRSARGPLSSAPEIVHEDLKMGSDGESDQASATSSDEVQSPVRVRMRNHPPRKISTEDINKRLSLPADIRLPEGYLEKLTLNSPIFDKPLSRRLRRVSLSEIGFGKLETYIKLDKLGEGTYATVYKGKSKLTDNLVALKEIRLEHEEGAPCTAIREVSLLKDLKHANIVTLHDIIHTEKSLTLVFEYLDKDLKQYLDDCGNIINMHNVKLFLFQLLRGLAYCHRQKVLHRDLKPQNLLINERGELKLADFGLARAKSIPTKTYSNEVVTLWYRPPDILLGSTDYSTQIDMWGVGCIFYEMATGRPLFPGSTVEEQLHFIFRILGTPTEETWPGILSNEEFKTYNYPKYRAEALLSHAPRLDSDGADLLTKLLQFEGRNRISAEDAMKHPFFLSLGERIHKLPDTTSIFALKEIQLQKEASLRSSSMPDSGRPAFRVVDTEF
Sequence of Dual specificity mitogen-activated protein kinase kinase 6 (Homo sapiens) (P52564 whole entry): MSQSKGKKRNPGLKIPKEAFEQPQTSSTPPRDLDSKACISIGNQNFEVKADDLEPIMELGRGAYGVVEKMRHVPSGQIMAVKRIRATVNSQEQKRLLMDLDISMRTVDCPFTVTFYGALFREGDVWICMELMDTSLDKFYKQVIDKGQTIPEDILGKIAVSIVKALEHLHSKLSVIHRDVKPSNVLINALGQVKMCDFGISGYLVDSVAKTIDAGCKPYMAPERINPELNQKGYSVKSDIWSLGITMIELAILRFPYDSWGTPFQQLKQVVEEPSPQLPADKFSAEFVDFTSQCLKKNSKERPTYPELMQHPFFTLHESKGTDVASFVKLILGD
Sequence of Tyrosine-protein kinase BTK (Q06187 whole entry): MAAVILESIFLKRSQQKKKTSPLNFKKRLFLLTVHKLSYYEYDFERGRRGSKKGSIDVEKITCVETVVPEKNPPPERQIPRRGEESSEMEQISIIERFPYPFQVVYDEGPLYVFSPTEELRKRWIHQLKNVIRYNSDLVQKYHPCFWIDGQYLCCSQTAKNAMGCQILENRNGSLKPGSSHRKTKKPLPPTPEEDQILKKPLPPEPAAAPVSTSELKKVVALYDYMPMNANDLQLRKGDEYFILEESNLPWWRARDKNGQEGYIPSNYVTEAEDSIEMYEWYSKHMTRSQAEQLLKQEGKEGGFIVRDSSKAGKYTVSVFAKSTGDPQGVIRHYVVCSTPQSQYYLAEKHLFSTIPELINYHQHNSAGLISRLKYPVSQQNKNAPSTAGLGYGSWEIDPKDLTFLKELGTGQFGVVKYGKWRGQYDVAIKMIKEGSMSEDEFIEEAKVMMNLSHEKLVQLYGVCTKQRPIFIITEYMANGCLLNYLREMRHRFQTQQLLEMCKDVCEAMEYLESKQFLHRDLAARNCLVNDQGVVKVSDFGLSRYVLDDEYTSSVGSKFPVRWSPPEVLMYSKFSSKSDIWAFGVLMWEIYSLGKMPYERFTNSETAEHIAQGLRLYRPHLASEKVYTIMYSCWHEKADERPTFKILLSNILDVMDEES

CCc1cc(Nc2nccc(-c3c(-c4ccc(OC)c(C(=O)Nc5c(F)cccc5F)c4)nc4ccccn34)n2)c(OC)cc1N1CCC(N2CCN(S(C)(=O)=O)CC2)CC1
IC50 [1]: > 30 µM | IC50 (SU-DHL-1): > 30 µM | IC50 (NCI-H1299): > 20 µM | IC50 at 72 h [2]: > 20 µM | Activity (COLO 205): 78% | Activity [3]: Non-Toxic | inhibition in vivo at 30 mg/kg [4]: 99% | inhibition (INH) [5]: 100% | inhibition (INH) [6]: >90% | IC50 [7]: > 10 µM | IC50 [8]: 13 µM | IC50 [9]: > 10 µM | IC50 [10]: > 25 µM | IC50 [11]: > 10 µM | IC50 [12]: > 10 µM | IC50 [13]: 3.2 µM | inhibition [14]: 11% | inhibition [15]: 10% | inhibition [16]: 1% | inhibition [17]: 18% | inhibition [18]: 0% | inhibition [19]: 25% | inhibition [20]: -8% | inhibition [21]: 1% | inhibition [22]: 22% | IC50 (Aurora kinase A): 0.159 µM | IC50 [23]: 2.85 µM | inhibition [24]: Active

From ChEMBL document CHEMBL5678798 (Clin Cancer Res, 2009)
